Source: ChEMBL document CHEMBL2429747, “Synthesis and biological evaluation of α-galactosylceramide analogues with heteroaromatic rings and varying positions of a phenyl group in the sphingosine backbone” (J Med Chem, 2013)
Calls of active or inactive are those of the source. No cut-off for these calls is given here.

Assays:
Mus musculus [1] = experiment: In vivo immunomodulatory activity in wild type C57BL/6 mouse assessed as decrease in IFN-gamma level in serum at 2 ug, iv administered as single dose measured after 12 to 24 hrs; type: functional, organism-based
How it was run: (§1)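 Mice were given a single intravenous injection of 2 μg glycolipid, and serum was collected at set times after injection. Serum cytokines were measured by sandwich ELISA: plates coated with anti-cytokine antibody and blocked with 1% BSA, serum incubated overnight at 4 °C, then biotinylated antibody, streptavidin-HRP and TMB, with absorbance read at 450 nm.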

Mus musculus [2] = experiment: In vivo immunomodulatory activity in wild type C57BL/6 mouse assessed as IL-4 level in serum at 2 ug, iv administered as single dose measured at 2 hrs; type: functional, organism-based; how it was run: as §1
Mus musculus [3] = experiment: In vivo immunomodulatory activity in wild type C57BL/6 mouse assessed as IL-4 level in serum at 2 ug, iv administered as single dose measured at >2 hrs; type: functional, organism-based; how it was run: as §1
Mus musculus [4] = organism: Mus musculus; experiment: Antiautoimmune disease activity in wild type C57BL/6 mouse experimental autoimmune encephalitis model assessed as reduction in disease pathogenicity at 2 ug, […] as single dose measured up to 30 days; type: functional, organism-based
How it was run: (§2)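 Wild-type B6 mice received 2D2 TCR-transgenic lymphocytes containing 1 × 10^6 Va3.2+Vβ11+ CD4+ T cells via the tail vein. After 24 h, mice were immunized sc in each flank with 200 μg MOG35−55 in incomplete Freund's adjuvant with 200 μg M. tuberculosis. Pertussis toxin was given ip on day 0 and day 2. A single 2 μg dose was mixed into the antigen emulsion at immunization. EAE clinical score was followed; n = 8/group from two experiments, mean ± SEM.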

Mus musculus [5] = experiment: Immunomodulatory activity in PMA- and ionomycin-stimulated wild type C57BL/6 mouse HMNC cells assessed as reduction in IFN-gamma cytokine in cell culture supernatant at 2 ug, ip administered as single dose measured 22 days post immunization by ELISA relative to vehicle-treated control; type: functional, organism-based
How it was run: (§3)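 Spinal cord mononuclear cells were isolated at day 22 by Percoll gradient and restimulated 4 h with PMA 50 ng/mL plus ionomycin 1 μg/mL. Supernatant cytokines were measured by sandwich ELISA using capture antibody, biotinylated detection antibody, streptavidin-HRP and TMB. Data are mean ± SD of individual mice, n = 3−4/group.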

Mus musculus [6] = experiment: Immunomodulatory activity in PMA- and ionomycin-stimulated wild type C57BL/6 mouse HMNC cells assessed as inhibition of Th1 differentiation of MOG-specific CD4+ T cells at 2 ug, ip administered as single dose measured 22 days post immunization by brefeldin A staining-based flow cytometric analysis; type: functional, organism-based
How it was run: (§4)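 At 22 days post-immunization, mice were perfused with cold PBS. Lumbar spinal cord was minced, digested and homogenized, and mononuclear cells were taken from the 30−70% Percoll interface. Cells were restimulated 4 h with PMA 50 ng/mL and ionomycin 1 μg/mL, with brefeldin A 1 μg/mL for the last 2 h. Cells were surface-stained, fixed in 4% PFA, permeabilized with Triton buffer, stained for CD4, IL-17 and IFN-γ, and analyzed by flow cytometry.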

Mus musculus [7] = organism: Mus musculus; experiment: Antiautoimmune disease activity in wild type C57BL/6 mouse experimental autoimmune encephalitis model assessed as delay in disease onset at 2 ug, […] as single dose measured up to 30 days; type: functional, organism-based; how it was run: as §2
Mus musculus [8] = experiment: Immunomodulatory activity in PMA- and ionomycin-stimulated wild type C57BL/6 mouse HMNC cells assessed as inhibition of Th17 differentiation of MOG-specific CD4+ T cells at 2 ug, ip administered as single dose measured 22 days post immunization by brefeldin A staining-based flow cytometric analysis; type: functional, organism-based; how it was run: as §4
Mus musculus [9] = experiment: Immunomodulatory activity in PMA- and ionomycin-stimulated wild type C57BL/6 mouse HMNC cells assessed as reduction in IL-17 cytokine in cell culture supernatant at 2 ug, ip administered as single dose measured 22 days post immunization by ELISA relative to vehicle-treated control; type: functional, organism-based; how it was run: as §3
HMNC [10] = experiment: Immunomodulatory activity in wild type C57BL/6 mouse HMNC cells assessed as increase in IL-4 secretion at 25 nM after 72 hrs by ELISA; type: functional, cell-based
How it was run: (§5)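 Hepatic mononuclear cells from C57BL/6 mice were isolated on Percoll and grown in RPMI-1640 with 10% FBS, L-glutamine and 2-mercaptoethanol. Cells (2 × 10^5) were stimulated 72 h with 25 nM glycolipid. Supernatant cytokines were measured by sandwich ELISA: overnight 4 °C sample incubation, biotinylated antibody, streptavidin-HRP, TMB, A450. Assays were run in triplicate and repeated 2−3 times; mean ± SD.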

HMNC [11] = experiment: Immunomodulatory activity in wild type C57BL/6 mouse HMNC cells assessed as reduction in IFN-gamma secretion at 25 nM after 72 hrs by ELISA; type: functional, cell-based; how it was run: as §5
Mus musculus [12] = experiment: In vivo immunomodulatory activity in wild type C57BL/6 mouse assessed as decrease in IL-17 level in serum at 2 ug, iv administered as single dose measured at 12 to 24 hrs; type: functional, organism-based; how it was run: as §1
HMNC [13] = experiment: Immunomodulatory activity in wild type C57BL/6 mouse HMNC cells assessed as reduction in IL-17 secretion at 25 nM after 72 hrs by ELISA; type: functional, cell-based; how it was run: as §5
Mus musculus [14] = experiment: Antiautoimmune disease activity in wild type C57BL/6 mouse experimental autoimmune encephalitis model assessed as reduction in mononuclear cells infiltration into white matter at 2 ug, ip administered as single dose measured on day 18 post immunization by H & E staining-based analysis relative to vehicle-treated control; type: functional, organism-based

Row | SMILES | Activity (Mus musculus [1]) | Activity (Mus musculus [2]) | Activity (Mus musculus [3]) | Activity (Mus musculus [4]) | Activity (Mus musculus [5]) | Activity (Mus musculus [6]) | Activity (Mus musculus [7]) | Activity (Mus musculus [8]) | Activity (Mus musculus [9]) | Activity (HMNC [10]) | Activity (HMNC [11]) | Activity (Mus musculus [12]) | Activity (HMNC [13]) | Activity (Mus musculus [14])
1 | CCCCCCCCCCCCCCCCCCCCCCCCCC(=O)N[C@@H](CO[C@H]1O[C@H](CO)[C@H](O)[C@H](O)[C@H]1O)[C@H](O)[C@H](O)CCCCCCCCCCCCCC | inactive | Active | inactive | Active | inactive | inactive | inactive | inactive | inactive | – | – | – | – | –
2 | CCCCCCCCCCCCCCCCCCCCCCCCCC(=O)N[C@@H](CO[C@H]1O[C@H](CO)[C@H](O)[C@H](O)[C@H]1O)[C@H](O)[C@H](O)c1cnn(CCCc2ccc(CCCC)cc2)c1 | inactive | Active | inactive | Active | Active | Active | Active | Active | Active | Active | Active | Active | Active | Active
3 | CCCCCCCCCCCCCCCCCCCCCCCCCC(=O)N[C@@H](CO[C@H]1O[C@H](CO)[C@H](O)[C@H](O)[C@H]1O)[C@H](O)[C@H](O)c1cnn(CCc2ccc(CCCCC)cc2)c1 | – | – | – | – | – | – | – | – | – | inactive | inactive | – | inactive | –
4 | CCCCCCCCCCCCCCCCCCCCCCCCCC(=O)N[C@@H](CO[C@H]1O[C@H](CO)[C@H](O)[C@H](O)[C@H]1O)[C@H](O)[C@H](O)c1cnn(CCCCc2ccc(CCC)cc2)c1 | – | – | – | – | – | – | – | – | – | Active | Active | – | Active | –
5 | CCCCCCCCCCCCCCCCCCCCCCCCCC(=O)N[C@@H](CO[C@H]1O[C@H](CO)[C@H](O)[C@H](O)[C@H]1O)[C@H](O)[C@H](O)c1cnn(CCCCCc2ccc(CC)cc2)c1 | – | – | – | – | – | – | – | – | – | Active | Active | – | Active | –
6 | CCCCCCCCCCCCCCCCCCCCCCCCCC(=O)N[C@@H](CO[C@H]1O[C@H](CO)[C@H](O)[C@H](O)[C@H]1O)[C@H](O)[C@H](O)c1cnn(Cc2ccc(CCCCCC)cc2)c1 | – | – | – | – | – | – | – | – | – | Active | Active | – | Active | –
7 | CCCCCCCCCCCCCCCCCCCCCCCCCC(=O)N[C@@H](CO[C@H]1O[C@H](CO)[C@H](O)[C@H](O)[C@H]1O)[C@H](O)[C@H](O)c1cnn(CCCCCCCc2ccccc2)c1 | – | – | – | – | – | – | – | – | – | Active | Active | – | Active | –
8 | CCCCCCCCCCCCCCCCCCCCCCCCCC(=O)N[C@@H](CO[C@H]1O[C@H](CO)[C@H](O)[C@H](O)[C@H]1O)[C@H](O)[C@H](O)c1cnn(CCCCCCc2ccc(C)cc2)c1 | – | – | – | – | – | – | – | – | – | Active | Active | – | Active | –
